Laboratory results from ChEMBL document CHEMBL4011617, “Ugi Reaction-Derived α-Acyl Aminocarboxamides Bind to Phosphatidylinositol 3-Kinase-Related Kinases, Inhibit HSF1-Dependent Heat Shock Response, and Induce Apoptosis in Multiple Myeloma Cells” (J Med Chem, 2017).
Calls of active or inactive are those of the source. The rule behind the calls is not given here.

Experiments:
[1] = biological target: T1, Heat shock factor protein 1 (Homo sapiens) (UniProt Q00613); experiment: Inhibition of NVP-AUY922-induced HSF-1 phosphorylation at S326 residue in human INA-6 cells at 25 uM preincubated for 4 hrs followed by NVP-AUY922 addition measured after 4 hrs by Western blotting method; format: cell-based
T1 sequence (whole entry): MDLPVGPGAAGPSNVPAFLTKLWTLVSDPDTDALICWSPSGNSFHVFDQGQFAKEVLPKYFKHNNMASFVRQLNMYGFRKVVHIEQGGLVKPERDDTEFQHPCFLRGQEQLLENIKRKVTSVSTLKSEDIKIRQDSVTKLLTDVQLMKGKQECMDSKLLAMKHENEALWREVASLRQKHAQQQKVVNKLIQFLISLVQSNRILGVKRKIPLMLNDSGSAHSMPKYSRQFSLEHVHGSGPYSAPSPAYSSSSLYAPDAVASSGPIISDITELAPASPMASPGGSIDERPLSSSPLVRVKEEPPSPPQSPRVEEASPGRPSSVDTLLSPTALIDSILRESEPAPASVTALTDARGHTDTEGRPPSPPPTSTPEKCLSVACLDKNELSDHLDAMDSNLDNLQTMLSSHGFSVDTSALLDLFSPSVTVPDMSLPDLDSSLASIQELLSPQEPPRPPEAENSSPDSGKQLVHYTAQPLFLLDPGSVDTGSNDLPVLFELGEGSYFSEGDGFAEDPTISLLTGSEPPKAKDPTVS
Method in brief: (§1)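 INA-6 myeloma cells pretreated with test compound for 4 h, then co-treated with the HSP90 inhibitor/HSR inducer NVP-AUY922 for a further 4 h. Cells harvested; HSP72, HSP27, HSF1 or phospho-HSF1 probed by Western blot with β-actin as loading control. DMSO-only cells were the negative control; NVP-AUY922-only cells were the positive control.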

INA-6 [2] = experiment: Induction of apoptosis in human INA-6 cells at 6.3 to 8.6 uM after 72 hrs by annexin V-FITC/propidium iodide staining-based flow cytometry method; format: functional, cell-based
Method in brief: (§2)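 INA-6 cells incubated three days with DMSO or increasing compound concentrations. Viability read by annexin V-FITC/propidium iodide staining and flow cytometry. Double-negative (viable) fractions used to fit dose-response curves from three independent experiments; mean ± SD reported.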

INA-6 [3] = experiment: Inhibition of heat shock response in human INA-6 cells assessed as reduction in HSF-1 mediated upregulation of the heat shock protein HSP27 at 25 uM preincubated for 4 hrs followed by HSP90 inhibitor and HSR inducer NVP-AUY922 addition measured after 4 hrs
INA-6 [4] = experiment: Inhibition of heat shock response in human INA-6 cells assessed as reduction in HSF-1 mediated upregulation of the heat shock protein HSP72 at 25 uM preincubated for 4 hrs followed by HSP90 inhibitor and HSR inducer NVP-AUY922 addition measured after 4 hrs by ELISA; format: functional, cell-based
Method in brief: (§3)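 HSP72 quantified by ELISA in the same protein lysates used for Western blots. INA-6 cells received compound for 4 h, then NVP-AUY922 co-treatment for 4 h more to stimulate HSF1. DMSO-only and NVP-AUY922-only cells served as negative and positive controls.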

INA-6 [5] = experiment: Inhibition of heat shock response in human INA-6 cells assessed as reduction in HSF-1 mediated upregulation of the heat shock protein HSP27 at 25 uM preincubated for 4 hrs followed by HSP90 inhibitor and HSR inducer NVP-AUY922 addition measured after 4 hrs by Western blot method; format: functional, cell-based; method in brief: as §1
INA-6 [6] = experiment: Downregulation of NVP-AUY922-induced HSF-1 protein expression in human INA-6 cells at 25 uM preincubated for 4 hrs followed by NVP-AUY922 addition measured after 4 hrs by Western blot method; format: functional, cell-based
Method in brief: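 INA-6 cells were pre-treated with compound for 4 h, then co-treated with the HSP90 inhibitor NVP-AUY922 for an additional 4 h. Cells were harvested and blotted for HSP72, HSP27, HSF1 or phospho-HSF1, with β-actin as the loading control. DMSO-only cells served as the negative control and NVP-AUY922-only cells as the positive control.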

INA-6 [7] = experiment: Effect on NVP-AUY922-induced HSF-1 mRNA expression in human INA-6 cells at 25 uM preincubated for 4 hrs followed by NVP-AUY922 addition measured after 4 hrs by RT-PCR method; format: functional, cell-based
Method in brief: (§4)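 INA-6 cells exposed to compound for 4 h, then co-treated with 10 nM NVP-AUY922 for another 4 h. Total RNA isolated; HSP27, HSP72 and HSF1 transcripts measured by real-time PCR and normalized to α-tubulin. Means and standard deviations from three independent experiments.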

INA-6 [8] = experiment: Induction of apoptosis in human INA-6 cells preincubated for 4 hrs followed by NVP-AUY922 addition measured after 68 hrs by annexin V-FITC/propidium iodide staining-based flow cytometry method; format: functional, cell-based
Method in brief: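 INA-6 cells received DMSO or test compound for 72 h. At 4 h, DMSO or 10 nM NVP-AUY922 was added for the remaining 68 h. Viable fraction measured by annexin V-FITC/PI flow cytometry and expressed relative to the matching DMSO controls; means ± SD of three independent experiments.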

INA-6 [9] = experiment: Inhibition of heat shock response in human INA-6 cells assessed as reduction in HSF-1 mediated upregulation of the heat shock protein HSP72 at 25 uM preincubated for 4 hrs followed by HSP90 inhibitor and HSR inducer NVP-AUY922 addition measured after 4 hrs by Western blot method; format: functional, cell-based; method in brief: as §1
INA-6 [10] = experiment: Downregulation of NVP-AUY922-induced HSF-1 protein expression in human INA-6 cells at 10 uM preincubated for 4 hrs followed by NVP-AUY922 addition measured after 4 hrs by Western blot method; format: functional, cell-based
Method in brief: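 INA-6 cells received the dual DNA-PK/mTOR inhibitor for 4 h, then 10 nM NVP-AUY922 was added for another 4 h. Protein lysates were Western blotted for HSF1, phospho-HSF1, HSP72 and HSP27, with α-tubulin as the loading control.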

INA-6 [11] = experiment: Inhibition of heat shock response in human INA-6 cells assessed as reduction in HSF-1 mediated upregulation of the HSP72 mRNA expression at 10 uM preincubated for 4 hrs followed by HSP90 inhibitor and HSR inducer NVP-AUY922 addition measured after 4 hrs by RT-PCR method; format: functional, cell-based
Method in brief: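 Cells pretreated 4 h with NU7441, then 10 nM NVP-AUY922 added for 4 h. Total mRNA isolated; HSF1 and HSP72 levels determined by RT-PCR and normalized to α-tubulin.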

INA-6 [12] = experiment: Downregulation of NVP-AUY922-induced HSF-1 mRNA expression in human INA-6 cells at 10 uM preincubated for 4 hrs followed by NVP-AUY922 addition measured after 4 hrs by RT-PCR method; format: functional, cell-based
Method in brief: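 INA-6 myeloma cells were treated with the dual DNA-PK/mTOR inhibitor for 4 h, then co-treated with 10 nM NVP-AUY922 for a further 4 h. Total RNA was isolated and HSF1 and HSP72 mRNA was measured by RT-PCR. Values were normalized to α-tubulin.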

[13] = biological target: T1, Heat shock factor protein 1 (Homo sapiens); experiment: Inhibition of NVP-AUY922-induced HSF-1 phosphorylation in human INA-6 cells at 10 uM preincubated for 4 hrs followed by NVP-AUY922 addition measured after 4 hrs by Western blot method; format: cell-based
Method in brief: (§5)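 INA-6 cells given the dual DNA-PK/mTOR inhibitor NU7441 for 4 h, then co-treated with 10 nM NVP-AUY922 for 4 h more. Protein lysates analysed by Western blot for HSF1, phospho-HSF1, HSP72 and HSP27, with α-tubulin as loading control.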

INA-6 [14] = experiment: Inhibition of heat shock response in human INA-6 cells assessed as reduction in HSF-1 mediated upregulation of the HSP72 protein expression at 10 uM preincubated for 4 hrs followed by HSP90 inhibitor and HSR inducer NVP-AUY922 addition measured after 4 hrs by Western blot method; format: functional, cell-based; method in brief: as §5
INA-6 [15] = experiment: Inhibition of heat shock response in human INA-6 cells assessed as reduction in HSF-1 mediated upregulation of the heat shock protein HSP72 at 50 uM preincubated for 4 hrs followed by HSP90 inhibitor and HSR inducer NVP-AUY922 addition measured after 4 hrs by Western blot method; format: functional, cell-based; method in brief: as §1
INA-6 [16] = experiment: Inhibition of heat shock response in human INA-6 cells assessed as reduction in HSF-1 mediated upregulation of the heat shock protein HSP72 at 50 uM preincubated for 4 hrs followed by HSP90 inhibitor and HSR inducer NVP-AUY922 addition measured after 4 hrs by ELISA; format: functional, cell-based; method in brief: as §3
INA-6 [17] = experiment: Effect on NVP-AUY922-induced HSF-1 mRNA expression in human INA-6 cells at 50 uM preincubated for 4 hrs followed by NVP-AUY922 addition measured after 4 hrs by RT-PCR method; format: functional, cell-based; method in brief: as §4
INA-6 [18] = experiment: Induction of apoptosis in human INA-6 cells up to 50 uM after 72 hrs by annexin V-FITC/propidium iodide staining-based flow cytometry method; format: functional, cell-based; method in brief: as §2
INA-6 [19] = experiment: Inhibition of heat shock response in human INA-6 cells assessed as reduction in HSF-1 mediated upregulation of the heat shock protein HSP27 at 50 uM preincubated for 4 hrs followed by HSP90 inhibitor and HSR inducer NVP-AUY922 addition measured after 4 hrs by Western blot method; format: functional, cell-based; method in brief: as §1
INA-6 [20] = experiment: Inhibition of heat shock response in human INA-6 cells assessed as reduction in HSF-1 mediated upregulation of the heat shock protein HSP27 at 12.5 uM preincubated for 4 hrs followed by HSP90 inhibitor and HSR inducer NVP-AUY922 addition measured after 4 hrs by Western blot method; format: functional, cell-based; method in brief: as §1
INA-6 [21] = experiment: Effect on NVP-AUY922-induced HSF-1 mRNA expression in human INA-6 cells at 12.5 uM preincubated for 4 hrs followed by NVP-AUY922 addition measured after 4 hrs by RT-PCR method; format: functional, cell-based; method in brief: as §4
INA-6 [22] = experiment: Inhibition of heat shock response in human INA-6 cells assessed as reduction in HSF-1 mediated upregulation of the heat shock protein HSP72 at 12.5 uM preincubated for 4 hrs followed by HSP90 inhibitor and HSR inducer NVP-AUY922 addition measured after 4 hrs by Western blot method; format: functional, cell-based; method in brief: as §1
INA-6 [23] = experiment: Inhibition of heat shock response in human INA-6 cells assessed as reduction in HSF-1 mediated upregulation of the heat shock protein HSP27 at 12.5 uM preincubated for 4 hrs followed by HSP90 inhibitor and HSR inducer NVP-AUY922 addition measured after 4 hrs by ELISA; format: functional, cell-based
INA-6 [24] = experiment: Inhibition of heat shock response in human INA-6 cells assessed as reduction in HSF-1 mediated upregulation of the heat shock protein HSP72 at 12.5 uM preincubated for 4 hrs followed by HSP90 inhibitor and HSR inducer NVP-AUY922 addition measured after 4 hrs by ELISA; format: functional, cell-based; method in brief: as §3
INA-6 [25] = experiment: Inhibition of heat shock response in human INA-6 cells assessed as reduction in HSF-1 mediated upregulation of the heat shock protein HSP27 at 50 uM preincubated for 4 hrs followed by HSP90 inhibitor and HSR inducer NVP-AUY922 addition measured after 4 hrs by ELISA; format: functional, cell-based
INA-6 [26] = experiment: Downregulation of NVP-AUY922-induced HSF-1 protein expression in human INA-6 cells at 50 uM preincubated for 4 hrs followed by NVP-AUY922 addition measured after 4 hrs by Western blot method; format: functional, cell-based; method in brief: as §1
[27] = biological target: Heat shock factor protein 1 (Homo sapiens) (UniProt Q00613); experiment: Inhibition of NVP-AUY922-induced HSF-1 phosphorylation at S326 residue in human INA-6 cells at 50 uM preincubated for 4 hrs followed by NVP-AUY922 addition measured after 4 hrs by Western blot method; format: cell-based; method in brief: as §1

With `NCCOCCOCCNCCOc1ccc(C(C(=O)NCc2ccccc2)N(C(=O)CCc2ccccc2)C2CC2)cc1` (stereo unspecified) the inhibition [1] was “Active”, the Activity (INA-6 [2]) was “Active” and the inhibition (INA-6 [3]) was “Active”. The inhibition (INA-6 [4]) was “Active”, the inhibition (INA-6 [5]) was “Active” and the Activity (INA-6 [6]) was “Active”. For the same compound, the Activity (INA-6 [7]) was “inactive”, the Activity (INA-6 [8]) was “Active” and the inhibition (INA-6 [9]) was “Active”.

For `O=c1cc(N2CCOCC2)oc2c(-c3cccc4c3sc3ccccc34)cccc12`, the Activity (INA-6 [10]) was “Active”, the inhibition (INA-6 [11]) was “Active” and the Activity (INA-6 [12]) was “Active”. The inhibition [13] was “Active” and the inhibition (INA-6 [14]) was “Active”.

With `COc1ccc(/C=C/C(=O)N(Cc2ccc(OC)cc2)C(C(=O)NCc2ccccc2)c2ccccc2Br)cc1` (racemic) the “heat shock response inhibition (active/not active)” value (INA-6 [15]) was “inactive”, the “HSP72 upregulation inhibition (active/not active)” value (INA-6 [16]) was “inactive” and the Activity (INA-6 [17]) was “inactive”. The Activity (INA-6 [18]) was “inactive” and the “activity call (active/not active) for inhibition of HSP27 upregulation” value (INA-6 [19]) was “inactive”.

`NCCOCCOCCNCCCCOc1ccc(CCC(=O)N(C2CC2)C(C(=O)NCc2ccccc2)c2ccc(Br)cc2)cc1` (racemic) was tested, and the Activity (INA-6 [2]) was “Active”, the inhibition (INA-6 [20]) was “inactive” and the Activity (INA-6 [21]) was “inactive”. For the same compound, the inhibition (INA-6 [22]) was “inactive”, the inhibition (INA-6 [23]) was “inactive” and the inhibition (INA-6 [24]) was “inactive”.

In the case of “N-(2-(Benzylamino)-1-(2-bromophenyl)-2-oxoethyl)-N-cyclopropylcinnamamide”, the “heat shock response inhibition (active/not active)” value (INA-6 [15]) is reported as “Active”, the “heat shock response inhibition (active/not active)” value (INA-6 [25]) is reported as “Active” and the “HSP72 upregulation inhibition (active/not active)” value (INA-6 [16]) is reported as “Active”. The Activity (INA-6 [26]) was “Active”, the inhibition [27] was “Active” and the “activity call (active/not active) for inhibition of HSP27 upregulation” value (INA-6 [19]) was “Active”.
